What was measured:
[1] = Half life in mouse at 100 mg/kg, po; assay type: ADME, organism-based; details: in vivo
In short: (§1)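 Oral ascending-dose PK in mice at 100 mg/kg (ratios against 10 mg/kg), given as a suspension in 1% methylcellulose 400cp + 0.1% Poloxamer. Cmax, AUClast and t1/2 come from plasma profiles.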

[2] = AUClast in mouse at 30 mg/kg, po; assay type: ADME, organism-based; design: time 0 - last, route oral, dose 30 mg/kg; details: in vivo
In short: (§2)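 Mice dosed orally at 10, 30 or 100 mg/kg as a suspension in 1% methylcellulose 400cp + 0.1% Poloxamer (188). Tmax, Cmax, AUClast and oral t1/2 were taken from plasma concentration–time profiles. Ratios are the value at each dose over the value at 10 mg/kg.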

[3] = (§3) In vivo inverse agonist activity at RORgamma in MOG(35-55) peptide/PTX-induced mechanistic C57BL/6 mouse model assessed as anti-CD3 induced IL-17A level in serum at 10 mg/kg, po dosed for 5 days during MOG/PTX priming and followed by 45 mins prior to anti-CD3 challenge and measured after 2 hrs relative to control; assay type: functional; details: time 5 day
In short: (§4)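 Mice immunized with mouse MOG35-55 peptide plus pertussis toxin. After 5 days, compound given orally as a suspension in methylcellulose 400cp + 1% poloxamer, 45 min before an anti-CD3 challenge. Circulating cytokines measured 2 h later. Comparison vs vehicle by Dunnett post test.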

[4] = as §3, with “30” for “10”; assay type: functional; details: time 5 day; in short: as §4
[5] = as §3, with “IL-10” for “IL-17A”, “30” for “10”, “(reference value: -11%)” for “relative to control”; assay type: functional; details: time 5 day; in short: as §4
Mus musculus [6] = assay: (§5) In vivo inverse agonist activity at RORgamma in po dosed MOG(35-55) peptide/PTX-induced mechanistic C57BL/6 mouse model assessed as anti-CD3 induced IL-17A level in serum dosed for 5 days during MOG/PTX priming and followed by 45 mins prior to anti-CD3 challenge and measured after 2 hrs relative to control; assay type: functional, organism-based; details: dose mg/kg 10-100, time 5.0 day; in short: as §4
[7] = as §3, with “IL-10” for “IL-17A”, “(reference value: -11%)” for “relative to control”; assay type: functional; details: time 5 day; in short: as §4
[8] = AUClast in mouse at 100 mg/kg, po; assay type: ADME, organism-based; design: time 0 - last, route oral, dose 100 mg/kg; details: in vivo; in short: as §1
[9] = Stability in mouse microsomes assessed as unbound intrinsic clearance; assay type: ADME, Microsome
In short: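 Unbound intrinsic clearance measured in human and mouse liver microsomes, expressed in L/h/kg. Values are geometric means of at least two separate runs.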

Cytochrome P450 2C9 = Cytochrome P450 2C9 (Homo sapiens, UniProt P11712); assay: Drug metabolism assessed as CYP2C9 (unknown origin) mediated metabolite formation; assay type: ADME
Cytochrome P450 2C9, sequence (P11712 whole entry): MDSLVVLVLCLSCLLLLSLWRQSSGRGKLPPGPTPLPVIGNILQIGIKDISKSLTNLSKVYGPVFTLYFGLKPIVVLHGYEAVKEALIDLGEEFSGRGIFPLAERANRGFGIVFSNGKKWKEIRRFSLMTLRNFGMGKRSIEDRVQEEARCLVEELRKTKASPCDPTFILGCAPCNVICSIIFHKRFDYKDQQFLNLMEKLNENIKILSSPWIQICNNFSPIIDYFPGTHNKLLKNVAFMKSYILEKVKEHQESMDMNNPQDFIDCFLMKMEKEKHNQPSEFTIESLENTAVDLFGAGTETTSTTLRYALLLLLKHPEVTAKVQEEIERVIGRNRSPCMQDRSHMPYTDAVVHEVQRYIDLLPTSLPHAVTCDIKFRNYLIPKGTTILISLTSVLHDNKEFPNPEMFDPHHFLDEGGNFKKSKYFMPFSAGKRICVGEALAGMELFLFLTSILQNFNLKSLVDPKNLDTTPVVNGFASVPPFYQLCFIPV

[10] = Ratio of Cmax in mouse at 100 mg/kg, po to Cmax in mouse at 10 mg/kg, po; assay type: ADME, organism-based; details: in vivo; in short: as §1
[11] = Tmax in mouse at 30 mg/kg, po; assay type: ADME, organism-based; details: in vivo
In short: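 Mice dosed orally with an ascending-dose series at 10, 30 and 100 mg/kg. Compound given as a suspension in 1% methylcellulose 400cp + 0.1% poloxamer. Plasma Tmax taken from the concentration profiles. The Cmax ratio is expressed relative to the 10 mg/kg dose.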

Mus musculus [12] = assay: Immunosuppressive activity in PLP (139 to 151 residues)-induced experimental autoimmune encephalomyelitis mouse model assessed as reduction in disease onset at 100 mg/kg, po administered bid starting from immunization relative to control; assay type: functional
In short: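 EAE induced in mice by immunization with proteolipid protein peptide PLP139-151; ascending paralysis develops 10–12 days post-immunization. Compound dosed orally b.i.d. starting from immunization. Disease onset/incidence scored relative to control.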

[13] = Cmax in mouse at 100 mg/kg, po; assay type: ADME, organism-based; design: route oral, dose 100 mg/kg; details: in vivo; in short: as §1
[14] = as §3, with “IL-22” for “IL-17A”; assay type: functional; details: time 5 day; in short: as §4
[15] = as §3, with “IL-6” for “IL-17A”, “100” for “10”; assay type: functional; details: time 5 day; in short: as §4
CYP3A4 = CYP3A4 (Homo sapiens, UniProt P08684); assay: Inhibition of CYP3A4 (unknown origin) at 1 uM relative to control; assay type: ADME
CYP3A4, sequence (P08684 whole entry): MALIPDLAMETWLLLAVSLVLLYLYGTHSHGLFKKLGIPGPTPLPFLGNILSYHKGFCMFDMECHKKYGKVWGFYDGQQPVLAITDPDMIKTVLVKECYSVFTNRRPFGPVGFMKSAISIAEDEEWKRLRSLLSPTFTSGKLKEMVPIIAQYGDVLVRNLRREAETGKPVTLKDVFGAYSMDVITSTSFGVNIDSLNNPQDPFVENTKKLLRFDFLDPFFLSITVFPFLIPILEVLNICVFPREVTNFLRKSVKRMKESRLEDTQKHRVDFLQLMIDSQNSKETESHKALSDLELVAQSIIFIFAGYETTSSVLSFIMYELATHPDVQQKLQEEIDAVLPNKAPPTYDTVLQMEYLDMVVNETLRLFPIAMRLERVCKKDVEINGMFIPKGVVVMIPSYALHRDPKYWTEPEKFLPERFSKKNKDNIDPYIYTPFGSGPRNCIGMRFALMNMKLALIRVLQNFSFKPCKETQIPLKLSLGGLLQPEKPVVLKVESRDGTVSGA

[16] = Ratio of AUClast in mouse at 30 mg/kg, po to AUClast in mouse at 10 mg/kg, po; assay type: ADME, organism-based; details: in vivo; in short: as §2
[17] = as §3, with “IL-2” for “IL-17A”; assay type: functional; details: time 5 day; in short: as §4
[18] = as §3, with “IFNgamma” for “IL-17A”; assay type: functional; details: time 5 day; in short: as §4
[19] = molecular target: T1, Nuclear receptor ROR-gamma (Homo sapiens, UniProt P51449); assay: Inverse agonist activity at RORgamma in human CD4+ T cells assessed as inhibition of IL17A secretion after 72 hrs by ELISA; assay type: cell-based, CD4+ve Th
T1 sequence (P51449 whole entry): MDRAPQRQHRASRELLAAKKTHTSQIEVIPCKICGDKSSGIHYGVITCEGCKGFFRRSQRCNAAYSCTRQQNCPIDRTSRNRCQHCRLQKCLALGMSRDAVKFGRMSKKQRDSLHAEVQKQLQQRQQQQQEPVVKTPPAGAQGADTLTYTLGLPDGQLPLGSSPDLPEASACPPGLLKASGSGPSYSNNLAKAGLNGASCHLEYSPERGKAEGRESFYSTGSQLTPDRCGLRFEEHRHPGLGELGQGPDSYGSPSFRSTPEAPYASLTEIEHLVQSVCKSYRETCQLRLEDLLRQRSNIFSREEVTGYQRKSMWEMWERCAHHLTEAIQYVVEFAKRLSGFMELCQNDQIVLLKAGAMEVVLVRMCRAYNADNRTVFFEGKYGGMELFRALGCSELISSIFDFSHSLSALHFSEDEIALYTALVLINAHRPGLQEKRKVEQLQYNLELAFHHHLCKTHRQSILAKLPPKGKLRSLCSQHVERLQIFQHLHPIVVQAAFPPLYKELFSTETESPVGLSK

[20] = Plasma clearance in mouse at 10 mg/kg, po or 1 mg/kg, iv; assay type: ADME, organism-based
In short: (§6)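 Mouse PK with iv 1 mg/kg and po 10 mg/kg, oral dose as a suspension in 1% methylcellulose 400cp + 0.1% Poloxamer 188. Plasma clearance (total and unbound), iv t1/2 and oral bioavailability F were derived from the iv and po profiles.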

[21] = Oral bioavailability in mouse at 10 mg/kg; assay type: ADME, organism-based; details: in vivo; in short: as §6
[22] = AUClast in mouse at 10 mg/kg, po; assay type: ADME, organism-based; design: route oral, time 0 - last, dose 10 mg/kg; details: in vivo; in short: as §2
[23] = as §3, with “IL-17F” for “IL-17A”; assay type: functional; details: time 5 day; in short: as §4
Mus musculus [24] = assay: as §5, with “IL-22” for “IL-17A”; assay type: functional, organism-based; details: dose mg/kg 10-100, time 5.0 day; in short: as §4

SMILES: CNC(=O)[C@@H]1CCCN1S(=O)(=O)c1ccc(Cl)c(COc2cccc3c(-c4cncn4C)cc(C(C)C)nc23)c1Cl
- half-life [1]: 2.2 h
- AUC(0-t) [2]: 34.2 µg·h/mL
- Activity [3]: -23%
- Activity [4]: -52%
- Activity [5]: 66%
- Activity (Mus musculus [6]): Dose-dependent effect
- Activity [7]: -3%
- AUC(0-t) [8]: 270 µg·h/mL
- CL free [9]: 6 L/h/kg
- Fm (Cytochrome P450 2C9): 6%
- Ratio [10]: 8.3
- Tmax [11]: 0.25 h
- inhibition in vivo at 100 mg/kg (Mus musculus [12]): 76%
- Cmax [13]: 27.5 µg/mL
- Activity [14]: -16%
- Activity [15]: -21%
- inhibition at 1 µM (CYP3A4): 99%
- Ratio [16]: 8.8
- Activity [17]: -39%
- Activity [18]: -39%
- EC50 [19]: 0.15 µM
- clearance [20]: 1.65 L/h/kg
- bioavailability [21]: 64%
- AUC(0-t) [22]: 3.9 µg·h/mL
- Activity [23]: -20%
- Activity (Mus musculus [24]): Dose-dependent effect

From ChEMBL document CHEMBL4665652, “Discovery of novel quinoline sulphonamide derivatives as potent, selective and orally active RORγ inverse agonists” (Bioorg Med Chem Lett, 2019)
